Measured values: ChEMBL document CHEMBL5338774, “Quinazoline-2-Carboxamides as Selective PET Radiotracers for Matrix Metalloproteinase-13 Imaging in Atherosclerosis” (J Med Chem, 2023)
Each block holds one molecule with its values, some of them ahead of it.

Key:
Neutrophil collagenase = Neutrophil collagenase (Homo sapiens, UniProt P22894); assay: Inhibition of human recombinant MMP-8 incubated for 30 mins by fluorescence based analysis
[1] = target: Matrix metalloproteinase-9 (Homo sapiens, UniProt P14780); assay: Inhibition of human recombinant MMP-9 incubated for 30 mins by fluorescence based analysis
Sequence of Matrix metalloproteinase-9 (P14780 whole entry): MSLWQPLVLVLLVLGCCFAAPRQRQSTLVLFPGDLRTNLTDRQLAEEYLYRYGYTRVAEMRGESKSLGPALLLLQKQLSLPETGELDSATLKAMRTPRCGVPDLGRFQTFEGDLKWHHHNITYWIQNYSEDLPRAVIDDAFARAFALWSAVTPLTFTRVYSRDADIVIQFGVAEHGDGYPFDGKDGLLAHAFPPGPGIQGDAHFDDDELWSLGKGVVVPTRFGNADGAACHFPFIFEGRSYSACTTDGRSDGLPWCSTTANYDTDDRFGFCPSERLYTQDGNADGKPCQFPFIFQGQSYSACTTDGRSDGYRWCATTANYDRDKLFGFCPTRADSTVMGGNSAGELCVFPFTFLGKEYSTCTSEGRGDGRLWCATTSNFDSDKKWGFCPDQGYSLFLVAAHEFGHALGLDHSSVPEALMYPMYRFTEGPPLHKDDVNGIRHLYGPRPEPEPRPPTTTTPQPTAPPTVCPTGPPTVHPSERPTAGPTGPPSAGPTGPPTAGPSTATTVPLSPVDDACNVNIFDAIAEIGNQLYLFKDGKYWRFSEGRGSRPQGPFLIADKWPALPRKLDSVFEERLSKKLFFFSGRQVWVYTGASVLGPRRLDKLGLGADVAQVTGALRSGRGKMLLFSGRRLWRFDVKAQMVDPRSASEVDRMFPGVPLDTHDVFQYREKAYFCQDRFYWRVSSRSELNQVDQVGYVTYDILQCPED

Stromelysin-2 = Stromelysin-2 (Homo sapiens, UniProt P09238); assay: Inhibition of human recombinant MMP-10 using […]-Pro-Lys-Pro-Val-Glu-Nval-Trp-Arg-Lys(Dnp)-NH2 as substrate preincubated for 30 mins followed by substrate addition by fluorescence based analysis
Sequence of Stromelysin-2 (P09238 whole entry): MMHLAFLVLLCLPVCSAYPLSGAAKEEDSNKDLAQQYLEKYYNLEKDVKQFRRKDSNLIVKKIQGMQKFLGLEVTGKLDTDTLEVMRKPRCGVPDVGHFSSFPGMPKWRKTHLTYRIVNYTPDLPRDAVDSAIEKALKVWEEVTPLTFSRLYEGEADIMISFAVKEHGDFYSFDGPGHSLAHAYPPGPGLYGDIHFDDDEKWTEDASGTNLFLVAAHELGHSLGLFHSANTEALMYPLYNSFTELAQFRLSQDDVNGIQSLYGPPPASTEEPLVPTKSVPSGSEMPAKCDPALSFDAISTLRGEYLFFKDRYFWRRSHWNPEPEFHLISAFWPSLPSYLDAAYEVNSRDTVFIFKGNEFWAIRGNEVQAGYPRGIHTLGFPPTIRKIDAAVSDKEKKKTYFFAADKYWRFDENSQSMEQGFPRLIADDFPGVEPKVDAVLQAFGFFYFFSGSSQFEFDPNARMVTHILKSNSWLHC

[2] = target: 72 kDa type IV collagenase (Homo sapiens, UniProt P08253); assay: Inhibition of human recombinant MMP-2 incubated for 30 mins by fluorescence based analysis
Sequence of 72 kDa type IV collagenase (P08253 whole entry): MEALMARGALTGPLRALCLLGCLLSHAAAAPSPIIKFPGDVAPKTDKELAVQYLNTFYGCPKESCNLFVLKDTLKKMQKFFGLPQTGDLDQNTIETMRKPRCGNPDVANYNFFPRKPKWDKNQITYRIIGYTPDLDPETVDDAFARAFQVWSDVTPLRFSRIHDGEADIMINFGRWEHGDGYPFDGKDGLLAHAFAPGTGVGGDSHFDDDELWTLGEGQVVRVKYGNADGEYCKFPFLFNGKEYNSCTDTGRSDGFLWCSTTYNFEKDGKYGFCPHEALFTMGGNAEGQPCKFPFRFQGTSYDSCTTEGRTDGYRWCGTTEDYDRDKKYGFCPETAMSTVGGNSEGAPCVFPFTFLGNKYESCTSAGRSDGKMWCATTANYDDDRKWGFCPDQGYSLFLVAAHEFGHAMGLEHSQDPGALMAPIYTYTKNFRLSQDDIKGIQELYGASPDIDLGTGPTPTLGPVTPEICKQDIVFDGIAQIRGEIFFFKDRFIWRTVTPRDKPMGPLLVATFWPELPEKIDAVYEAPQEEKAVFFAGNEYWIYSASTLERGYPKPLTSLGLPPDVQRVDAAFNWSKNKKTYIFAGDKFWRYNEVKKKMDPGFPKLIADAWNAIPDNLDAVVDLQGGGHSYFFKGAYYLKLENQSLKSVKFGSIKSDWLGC

Collagenase 3 = Collagenase 3 (Homo sapiens, UniProt P45452); assay: Inhibition of human recombinant MMP-13 using Mca-Lys-Pro-Leu-GlyLeu-Dpa-Ala-Arg-NH2 as substrate preincubated for 30 mins followed by substrate addition by fluorescence based analysis
Interstitial collagenase = target: T1, Interstitial collagenase (Homo sapiens, UniProt P03956); assay: Inhibition of human recombinant MMP-1 incubated for 30 mins by fluorescence based analysis
T1 sequence (P03956 whole entry): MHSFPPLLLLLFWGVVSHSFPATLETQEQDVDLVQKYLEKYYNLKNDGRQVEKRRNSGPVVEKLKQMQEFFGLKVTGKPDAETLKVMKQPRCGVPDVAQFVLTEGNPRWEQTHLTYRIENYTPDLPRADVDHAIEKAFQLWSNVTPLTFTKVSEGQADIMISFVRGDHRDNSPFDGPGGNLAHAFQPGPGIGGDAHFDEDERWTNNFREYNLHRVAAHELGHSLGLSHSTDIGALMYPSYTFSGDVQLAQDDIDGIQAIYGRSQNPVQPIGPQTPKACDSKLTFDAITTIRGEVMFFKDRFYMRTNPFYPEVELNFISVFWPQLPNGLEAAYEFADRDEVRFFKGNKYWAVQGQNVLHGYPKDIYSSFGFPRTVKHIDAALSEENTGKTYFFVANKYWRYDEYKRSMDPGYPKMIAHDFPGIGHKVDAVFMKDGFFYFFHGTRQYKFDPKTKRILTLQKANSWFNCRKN

[3] = Drug distribution in western atherogenic diet fed ApoE-/- mouse bone at […], iv administered as bolus injection measured for 30 mins by gamma counter analysis; format: ADME, organism-based, Bone element; conditions: in vivo, 0.5 h
Method in brief: (§1)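 Diet-fed male ApoE-/- mice (39 ± 5 g, n = 4-6) under 2% isoflurane received radiotracer (~7.5 MBq, 100-200 µL) IV by tail-vein bolus over 30 s. After 30 min, blood was taken by cardiac puncture, then PBS/formalin perfusion and organ dissection. Uptake is decay-corrected %ID normalized to tissue mass (%ID/g).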

[4] = Drug distribution in western atherogenic diet fed ApoE-/- mouse stomach at […], iv administered as bolus injection measured for 30 mins by gamma counter analysis; format: ADME, organism-based; conditions: in vivo, 0.5 h; method in brief: as §1
[5] = Drug distribution in western atherogenic diet fed ApoE-/- mouse liver at […], iv administered as bolus injection measured for 60 mins by PET analysis; format: ADME, organism-based; conditions: in vivo, 1 h
Method in brief: (§2)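 A 10 min transmission scan preceded tail-vein IV bolus of radiotracer (~7.5 MBq, over 30 s) in diet-fed ApoE-/- mice. Dynamic whole-body PET ran for 60 min (4×15 s, 4×1 min, 11×5 min frames), corrected for attenuation and scatter, 3D-OSEM/MAP reconstruction. Volumetric organ ROIs gave %ID·cc⁻¹ time-activity curves; n = 2 per group.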

[6] = Drug distribution in western atherogenic diet fed ApoE-/- mouse kidney at […], iv administered as bolus injection measured for 30 mins by gamma counter analysis; format: ADME, organism-based; conditions: in vivo, 0.5 h; method in brief: as §1
[7] = Drug distribution in western atherogenic diet fed ApoE-/- mouse spleen at […], iv administered as bolus injection measured for 30 mins by gamma counter analysis; format: ADME, organism-based; conditions: in vivo, 0.5 h; method in brief: as §1
[8] = Stability of compound in 10% EtOH/saline assessed as compound degradation measured upto 75 mins by analytical radio-HPLC analysis; format: physicochemical; conditions: buffer, 1.25 h
Method in brief: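 Radiotracer formulated in 10% EtOH/0.9% saline was held at room temperature up to 75 min. Samples were analysed by analytical radio-HPLC (C18, 0.1 M ammonium formate/ACN gradient, 1 mL·min⁻¹).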

[9] = Drug distribution in western atherogenic diet fed ApoE-/- mouse liver at […], iv administered as bolus injection measured for 30 mins by gamma counter analysis; format: ADME, organism-based; conditions: in vivo, 0.5 h; method in brief: as §1
[10] = Drug distribution in western atherogenic diet fed ApoE-/- mouse urinary bladder at […], iv administered as bolus injection measured for 60 mins by PET analysis; format: ADME, organism-based; conditions: in vivo, 1 h; method in brief: as §2
[11] = Drug distribution in western atherogenic diet fed ApoE-/- mouse kidney at […], iv administered as bolus injection measured for 60 mins by PET analysis; format: ADME, organism-based; conditions: in vivo, 1 h; method in brief: as §2
[12] = Drug distribution in western atherogenic diet fed ApoE-/- mouse intestine at […], iv administered as bolus injection measured for 60 mins by PET analysis; format: ADME, organism-based; conditions: in vivo, 1 h; method in brief: as §2
[13] = Drug distribution in western atherogenic diet fed ApoE-/- mouse fat tissue at […], iv administered as bolus injection measured for 30 mins by gamma counter analysis; format: ADME, organism-based, Adipose tissue; conditions: in vivo, 0.5 h; method in brief: as §1
[14] = Drug distribution in western atherogenic diet fed ApoE-/- mouse intestine at […], iv administered as bolus injection measured for 30 mins by gamma counter analysis; format: ADME, organism-based; conditions: in vivo, 0.5 h; method in brief: as §1
[15] = Drug distribution in western atherogenic diet fed ApoE-/- mouse lung at […], iv administered as bolus injection measured for 30 mins by gamma counter analysis; format: ADME, organism-based; conditions: in vivo, 0.5 h; method in brief: as §1
[16] = Drug distribution in western atherogenic diet fed ApoE-/- mouse aortic plaques at […], iv administered as bolus injection measured for 30 mins by Oil Red O staining based autoradiography; format: ADME, organism-based, Aorta; conditions: in vivo, 0.5 h
Method in brief: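 Male ApoE-/- mice were fed a western atherogenic diet from 8 weeks of age for 13-16 weeks. Radiotracer (~7.5 MBq) was given IV by tail-vein bolus over 30 s. Blocking: unlabelled tracer analogue (2.5 mg/kg; DMA/propylene glycol/PEG400/water) or WAY170523 (7.5 mg/kg; DMSO/PEG400/water), both IV 15 min before. At 30 min, perfused aortae were exposed to a phosphor screen for 10 half-lives (%ID·mm⁻²), with ORO staining.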

[17] = Tmax in western atherogenic diet fed ApoE-/- mouse blood at […], iv administered as bolus injection measured for 60 mins by PET analysis; format: ADME, organism-based; conditions: in vivo, 1 h; method in brief: as §2
[18] = Octanol/PBS distribution coefficient, logD of compound at pH 7.4 incubated for 10 mins under shaking condition by gamma counter analysis; format: physicochemical
Method in brief: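 Radiotracer partitioning between 1-octanol and 1× PBS at pH 7.4. Mean ± standard error of two independent experiments, each in quadruplicate.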

[19] = Drug distribution in western atherogenic diet fed ApoE-/- mouse myocardium assessed as myocardial retention at […], iv administered as bolus injection measured for 60 mins by PET analysis; format: ADME, organism-based; conditions: in vivo, 1 h; method in brief: as §2
[20] = Stability in western atherogenic diet fed ApoE-/- mouse plasma assessed as intact compound level at ~75 MBq, iv administered as bolus injection and measured after 30 mins by gamma counter analysis; format: ADME, organism-based; conditions: read-out: Stability
Method in brief: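 Blood was drawn by cardiac puncture into K₂EDTA tubes 30 min after IV radiotracer in diet-fed ApoE-/- mice. Optional IV pretreatment 15 min before: unlabelled analogue 2.5 mg/kg or WAY170523 7.5 mg/kg. Pooled protein-free plasma was spiked with standard and run on radio-HPLC (C18, ammonium formate/ACN). Fractions were collected each minute and gamma-counted to give the parent fraction.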

[21] = Drug distribution in western atherogenic diet fed ApoE-/- mouse pancreas at […], iv administered as bolus injection measured for 30 mins by gamma counter analysis; format: ADME, organism-based; conditions: in vivo, 0.5 h; method in brief: as §1
[22] = Drug distribution in western atherogenic diet fed ApoE-/- mouse blood assessed as compound remaining at […], iv administered as bolus injection measured for 30 mins by gamma counter analysis; format: ADME, organism-based; conditions: in vivo, 0.5 h; method in brief: as §1
[23] = Drug distribution in western atherogenic diet fed ApoE-/- mouse myocardium assessed as compound remaining at […], iv administered as bolus injection measured for 30 mins by gamma counter analysis; format: ADME, organism-based; conditions: in vivo, 0.5 h; method in brief: as §1
[24] = Drug distribution in western atherogenic diet fed ApoE-/- mouse muscle tissue at […], iv administered as bolus injection measured for 30 mins by gamma counter analysis; format: ADME, organism-based; conditions: in vivo, 0.5 h; method in brief: as §1
[25] = Drug distribution in western atherogenic diet fed ApoE-/- mouse brain at […], iv administered as bolus injection measured for 30 mins by gamma counter analysis; format: ADME, organism-based; conditions: in vivo, 0.5 h; method in brief: as §1

Sequence of Neutrophil collagenase (P22894 whole entry): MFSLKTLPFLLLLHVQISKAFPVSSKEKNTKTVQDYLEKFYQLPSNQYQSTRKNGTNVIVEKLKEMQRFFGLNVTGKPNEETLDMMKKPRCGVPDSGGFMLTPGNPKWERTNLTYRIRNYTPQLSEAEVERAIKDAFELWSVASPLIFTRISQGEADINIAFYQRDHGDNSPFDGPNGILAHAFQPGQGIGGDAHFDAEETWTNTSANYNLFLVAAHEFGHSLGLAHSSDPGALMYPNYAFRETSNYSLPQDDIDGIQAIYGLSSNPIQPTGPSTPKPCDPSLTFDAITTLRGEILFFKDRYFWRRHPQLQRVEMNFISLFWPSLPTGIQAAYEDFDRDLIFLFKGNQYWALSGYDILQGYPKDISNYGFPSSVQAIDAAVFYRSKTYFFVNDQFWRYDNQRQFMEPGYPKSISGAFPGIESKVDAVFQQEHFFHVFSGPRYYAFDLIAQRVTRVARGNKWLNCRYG

IC50 (Neutrophil collagenase): 0.78 µM
IC50 [1]: > 10 µM
IC50 (Stromelysin-2): 9.1 µM
IC50 [2]: > 10 µM
IC50 (Collagenase 3): 0.024 µM
IC50 (Interstitial collagenase): > 10 µM
Compound: COc1ccc(CCOc2c(F)ccc3nc(C(=O)NCc4ccc(F)c(C)c4)[nH]c(=O)c23)cc1

IC50 (Neutrophil collagenase): 1.2 µM
IC50 [1]: > 10 µM
IC50 (Stromelysin-2): 3.1 µM
IC50 [2]: > 10 µM
IC50 (Collagenase 3): 0.016 µM
IC50 (Interstitial collagenase): > 10 µM
Compound: Cc1cc(CNC(=O)c2nc3ccc(F)c(OCCF)c3c(=O)[nH]2)ccc1F

IC50 (Collagenase 3): 0.118 µM
Compound: COc1cccc(CNC(=O)c2nc3ccc(F)c(F)c3c(=O)[nH]2)c1

Drug uptake [3]: ~ 2 % ID/g
Drug uptake [4]: ~ 2 % ID/g
Drug uptake [5]: 25.29 %ID/cc
Drug uptake [6]: 30.95 % ID/g
Drug uptake [7]: 2.11 % ID/g
Stability [8]: Stable
Drug uptake [9]: 7.29 % ID/g
Drug uptake [10]: Not Active
Drug uptake [11]: 21.01 %ID/cc
Drug uptake [12]: Active
Drug uptake [13]: ~ 2 % ID/g
Drug uptake [14]: 53.05 % ID/g
Drug uptake [15]: ~ 2 % ID/g
Drug uptake [16]: 52.97 %ID.m^-2
Tmax [17]: 37.5 s
logD at 10 min [18]: 1.16
Drug uptake [19]: < 0.5 %ID/cc
remaining at 0.5 h [20]: 86%
Drug uptake [21]: ~ 2 % ID/g
Drug uptake [22]: 0.49 % ID/g
Drug uptake [23]: ~ 1 % ID/g
Drug uptake [24]: ~ 2 % ID/g
Drug uptake [25]: ~ 2 % ID/g
Compound: [11CH3]Oc1cccc(CNC(=O)c2nc3ccc(F)c(OCCc4ccc(C(=O)O)cc4)c3c(=O)[nH]2)c1

IC50 (Neutrophil collagenase): 1.4 µM
IC50 [1]: > 10 µM
IC50 (Stromelysin-2): 2.7 µM
IC50 [2]: > 10 µM
IC50 (Collagenase 3): 0.0029 µM
IC50 (Interstitial collagenase): > 10 µM
Compound: COc1ccc(CNC(=O)c2nc3ccc(F)c(OCCc4ccc(C(=O)O)cc4)c3c(=O)[nH]2)cc1

IC50 (Collagenase 3): 0.106 µM
Compound: Cc1cc(CNC(=O)c2nc3ccc(F)c(F)c3c(=O)[nH]2)ccc1F

IC50 (Collagenase 3): 0.127 µM
Compound: COc1ccc(CNC(=O)c2nc3ccc(F)c(OCCF)c3c(=O)[nH]2)cc1

IC50 (Collagenase 3): 0.052 µM
Compound: Cc1cc(CNC(=O)c2cc(C(=O)NCc3ccc(OCCF)cc3)ncn2)ccc1F

IC50 (Collagenase 3): 0.149 µM
Compound: O=C(NCc1cccc(O)c1)c1nc2ccc(F)c(F)c2c(=O)[nH]1
